High-throughput results from PubChem BioAssay.
MC4R antag cAMP: blocks human MC4R cAMP signaling; P32245; MC4R-expressing cells, MTII-stimulated cAMP, LANCE TR-FRET; inhibition, % at 6.5 µM; 360,000 compounds, 0.48% hits;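 active = inhibition above its plate's cutoff, the mean of tested wells on that plate plus 3 SD, cut at about 29% in these data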
Target sequence (P32245 whole entry, looked up): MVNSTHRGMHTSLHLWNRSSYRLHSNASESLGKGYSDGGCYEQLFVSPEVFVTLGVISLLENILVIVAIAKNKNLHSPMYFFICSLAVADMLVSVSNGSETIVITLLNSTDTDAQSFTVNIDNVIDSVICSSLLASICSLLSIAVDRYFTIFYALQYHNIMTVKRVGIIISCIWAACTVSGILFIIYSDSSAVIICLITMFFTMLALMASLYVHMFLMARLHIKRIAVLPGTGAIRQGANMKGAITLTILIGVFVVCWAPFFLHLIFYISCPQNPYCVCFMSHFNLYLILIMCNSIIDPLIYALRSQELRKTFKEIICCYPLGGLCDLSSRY
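System: U2OS cells stably expressing human melanocortin 4 receptor (MC4R). Reagent: Melanotan II challenge after compound preincubation. Doses: 6.5 µM. Times: 30-min compound, 1-h challenge, 1-h detection, room temperature. Measured by: TR-FRET with Eu-cAMP and labeled anti-cAMP, 671 nm. Replicates: singlicate.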
F508del corr: correctors of CFTR F508del function in bronchial epithelial cells | CFBE cells, YFP halide quenching; stimulated with forskolin plus potentiator P3; % fluorescence drop versus neutral controls | activity (quench increase), % at 7.58 µM | 350,000 compounds, 0.36% hits;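 active = mean added fluorescence quench of at least 8% versus neutral control, with both replicates also reaching 8%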;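 note: cells transiently co-express mutant CFTR-F508del with the halide-sensitive YFP; corrector assay measuring rescue of mutant channel to the surface after 24 h compound exposure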
SMARCA2 act: activators of SMARCA2 function | MG213 cells, MMTV-luciferase reporter, dexamethasone, overnight | activation, % at 9.1 µM | 370,000 compounds, 1% hits | AID 652017; in the data active = activation above about 7.8%
MC4R ag barr: human MC4R agonism via beta-arrestin. U2OS MC4R beta-arrestin complementation, luminescence; percent of melanotan II response, DMSO zero. activation, % at 8.9 µM. 360,000 compounds, 0.98% hits. AID 540308;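 active = activation above a per-plate cutoff, the mean activation of sample wells on that plate plus 3 SD, cut at about 8% in these data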
SMARCA2 conf: confirmation of SMARCA2 (BRM) function activators; shares compounds with SMARCA2 act; MG213 cells, MMTV-luciferase with dexamethasone, luminescence, overnight; MG213 cells expressing E1A, Rb sequestered; DMSO wells 0%, reference activator 100%; activation, % at 9.1 µM; 3,500 compounds, 30% hits; AID 652260;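 active = activation above its plate's cutoff, the mean activation of tested wells plus 3 SD, cut at about 7.9% in these data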
VP16 Luc act: counter-screen for SMARCA2 activators: GAL4-VP16 luciferase reporter activation. activation, % at 9.1 µM. shares compounds with SMARCA2 act. 3,500 compounds, 41% hits. HEK293 GAL4-VP16 pG5luc reporter, luciferase luminescence; scaled: DMSO wells 0%, SAHA wells 100%;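 active = activation above the solvent-only control well mean plus 3 SD, averaged across control plates, cut at about 5.2% in these data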
Of the large screens only hits and unclear results are named; the others gave an inactive call (follow-up assays come after a bar, where shown). Hits are enriched below; roughly 2.1% of the tested compounds scored in any of these assays.

CO[C@@H]1CN(C)C(=O)c2ccc(NC(=O)C3CCOCC3)cc2OC[C@H](C)N(C(=O)c2ccccc2)C[C@H]1C	none (no result: MC4R antag cAMP, SMARCA2 act, MC4R ag barr)
CN1CCN(C(=O)c2cccc(-c3cnc4cnc(-c5ccccc5Oc5ccccc5)cn34)c2)CC1	SMARCA2 act 9.5 | SMARCA2 conf inactive | VP16 Luc act inactive
C=CCn1c(SCC(=O)NCCCC)nc2scc(-c3ccco3)c2c1=O	none (no result: F508del corr)
O=[N+]([O-])c1ccc(SCCc2ccccn2)cc1	SMARCA2 act 11.5 | SMARCA2 conf inactive | VP16 Luc act inactive
C/C(CCc1ccc2c(c1)OCO2)=N\N=C1\NC(=O)CC(C(=O)Nc2ccc(Cl)cc2)S1 (configuration not stated)	SMARCA2 act 11.4 | SMARCA2 conf inactive | VP16 Luc act inactive
Cc1noc(C)c1NC(=O)N[C@H]1CC[C@@H](CC(=O)N2CCN(C)CC2)O[C@H]1CO	none (no result: MC4R antag cAMP, SMARCA2 act, MC4R ag barr)
Cc1ccc(S(=O)(=O)N(C)C[C@H]2OCCCC[C@@H](C)Oc3ccc(NS(=O)(=O)c4ccc(Cl)cc4)cc3C(=O)N([C@@H](C)CO)C[C@@H]2C)cc1	none (no result: MC4R antag cAMP, SMARCA2 act, MC4R ag barr)
C/C=C/C=N\NC(=O)c1ccncc1	SMARCA2 act 8.2 | SMARCA2 conf inactive | VP16 Luc act inactive
CCCc1ccc(OCc2ccc(C(=O)N3CCSCC3)o2)cc1	SMARCA2 act 8.3 | SMARCA2 conf inactive | VP16 Luc act 7.4
CCCn1c(SCC(=O)c2ccc3c(c2)NC(=O)CO3)nc2ccccc21	none
COc1ccccc1CNC(=O)CN(c1cccc([N+](=O)[O-])c1)S(C)(=O)=O	none
COc1ccc(-c2cc3ccc(OCC(N)=O)cc3oc2=O)cc1OC	none
COc1ccc2oc(=O)c(-c3nnc(NCc4ccco4)s3)cc2c1	SMARCA2 act 15.2 (no result: F508del corr) | SMARCA2 conf 14.7 | VP16 Luc act 6.5
CC1CCN(c2ccc(NC(=O)Cc3ccccc3)cc2)CC1	none
CCOC(=O)CSc1nc(N)c(C#N)c(-c2cccs2)c1C#N	none (no result: F508del corr)
COc1ccc(Nc2cc(Nc3ccccc3)ncn2)cc1	SMARCA2 act 14 | SMARCA2 conf inactive | VP16 Luc act 11
O=c1oc2ccc(Cl)cc2cc1-c1nnc(Nc2cccc(C(F)(F)F)c2)s1	none
CC(=O)c1c(C)nc(-c2ccc(Cl)cc2)nc1N	SMARCA2 act 10.4 (no result: F508del corr) | SMARCA2 conf inactive | VP16 Luc act 10.7
C/C(N)=C(/C#N)C(=O)CSc1ccccc1F	SMARCA2 act 9.0 | SMARCA2 conf 10.0 | VP16 Luc act 8.8
C[C@@H]1CCCCO[C@H](CN(C)S(=O)(=O)c2cn(C)cn2)[C@@H](C)CN([C@@H](C)CO)C(=O)c2cc(NS(=O)(=O)c3cn(C)cn3)ccc2O1	none (no result: MC4R antag cAMP, SMARCA2 act, MC4R ag barr)
COc1ccccc1NC(CC(=O)c1ccccc1)C(=O)OCC(=O)c1ccc(F)cc1 (configuration not stated)	SMARCA2 act 10.0 (no result: F508del corr) | SMARCA2 conf 8.6 | VP16 Luc act 15
CN(C)C(=O)C[C@@H]1C=C[C@@H](NC(=O)C2CCC2)[C@H](CO)O1	none (no result: MC4R antag cAMP, SMARCA2 act, MC4R ag barr)
CN1C(=O)c2cc(NC(=O)C3CCOCC3)ccc2OC[C@H]2O[C@H](CC(=O)O)CC[C@@H]21	none (no result: MC4R antag cAMP, SMARCA2 act, MC4R ag barr)
CCN1CCN(c2ccc(S(=O)(=O)N3CCOCC3)cc2NC(=O)/C=C/c2ccc([N+](=O)[O-])cc2)CC1	SMARCA2 act 10.5 | SMARCA2 conf 34.8 | VP16 Luc act inactive
C[C@@H]1CN([C@H](C)CO)C(=O)Cc2cc(NC(=O)Cn3cnnn3)ccc2O[C@H]1CN(C)Cc1ccc(Oc2ccccc2)cc1	none (no result: MC4R antag cAMP, SMARCA2 act, MC4R ag barr)
O=C(Nc1ccccn1)c1csc2c1CCCC2	SMARCA2 act 11 | SMARCA2 conf inactive | VP16 Luc act 6.5
COC(=O)c1ccc2nc(-c3ccc(F)cc3)c(Cc3ccccc3C(F)(F)F)n2c1	SMARCA2 act 9.1 (no result: MC4R antag cAMP, MC4R ag barr) | SMARCA2 conf inactive | VP16 Luc act inactive
CN(C)/C=N/c1ncc(C(=O)c2ccccc2)s1	SMARCA2 act 14 (no result: F508del corr) | SMARCA2 conf 8.7 | VP16 Luc act 8.1
C[C@H]1CN([C@@H](C)CO)C(=O)c2cccc(NS(=O)(=O)c3cn(C)cn3)c2O[C@H]1CN(C)C(=O)NC1CCCCC1	none (no result: MC4R antag cAMP, SMARCA2 act, MC4R ag barr)
COc1cccc(C(=O)/C=C/Nc2ccc(S(=O)(=O)Nc3onc(C)c3C)cc2)c1	SMARCA2 act 12 (no result: F508del corr) | SMARCA2 conf inactive | VP16 Luc act inactive
C[C@H](CO)N1C[C@H](C)[C@@H](CN(C)C(=O)Nc2ccc3c(c2)OCO3)OCc2cnnn2CCCC1=O	none (no result: MC4R antag cAMP, SMARCA2 act, MC4R ag barr)
Clc1cccc(/C=N/Nc2ncnc3ccccc23)c1	SMARCA2 act 10.0 (no result: F508del corr) | SMARCA2 conf 14.2 | VP16 Luc act 14.6
CN(C)CCNC(=O)c1cccc2nc3cccc(F)c3nc12	F508del corr 9.2, SMARCA2 act 51.8 | SMARCA2 conf 194.0 | VP16 Luc act 14.1
O=C(Cn1sc2ccccc2c1=O)Nc1ccc(F)cc1	SMARCA2 act 9.2 | SMARCA2 conf 11 | VP16 Luc act inactive
COc1ccccc1NS(=O)(=O)c1cc(C(=O)N2CCCC2)ccc1C	none
CCC1CCCCN1C(=O)CSc1nnc(-c2cccs2)o1 (configuration not stated)	SMARCA2 act 8.0 (no result: F508del corr) | SMARCA2 conf 12.2 | VP16 Luc act 8.4
CC(C)c1ccc(NC(=O)COC(=O)C2CC3C=CC2C3)cc1 (configuration not stated)	SMARCA2 act 8.2 | SMARCA2 conf inactive | VP16 Luc act inactive
C[C@H]1CN([C@@H](C)CO)S(=O)(=O)c2ccc(-c3cncnc3)cc2O[C@@H]1CN(C)C	none (no result: MC4R antag cAMP, SMARCA2 act, MC4R ag barr)
CN(C)CCNC(=O)c1cccc2ccc(-c3ccc(-c4ccccc4)cc3)nc12	SMARCA2 act 8.6 | SMARCA2 conf 23.7 | VP16 Luc act inactive
C/C=C/c1cnc2c(c1)C(=O)N([C@H](C)CO)C[C@@H](C)[C@@H](CN(C)Cc1cncnc1)O2	none (no result: MC4R antag cAMP, SMARCA2 act, MC4R ag barr)
N/C(CS(=O)(=O)c1ccccn1)=N\OC(=O)c1ccccc1Cl	SMARCA2 act 10.9 | SMARCA2 conf inactive | VP16 Luc act 8.0
COc1ccc(NC(=O)COc2ccc(C)cc2)c([N+](=O)[O-])c1	none (no result: MC4R antag cAMP, MC4R ag barr)
CCCN1CCN(CCCNC(=O)c2ccc3nc(N4CCC(C)CC4)sc3c2)CC1	none
Cc1ccccc1NC(=S)c1ccc2ccccc2n1	SMARCA2 act 8.2 | SMARCA2 conf 16.0 | VP16 Luc act 7.6
COc1ccccc1-c1nc(-c2ccncc2)no1	SMARCA2 act 10 (no result: F508del corr) | SMARCA2 conf 9.8 | VP16 Luc act 11
CC(=O)N1[C@@H]2CN(S(=O)(=O)c3cccc(C)c3)c3ccccc3[C@@H]2[C@@H]1CO	none (no result: MC4R antag cAMP, SMARCA2 act, MC4R ag barr)
COc1ccc(OCC(=O)N/N=C(\C)CC(=O)Nc2ccc(OC)cc2[N+](=O)[O-])cc1	SMARCA2 act 8.7 | SMARCA2 conf inactive | VP16 Luc act inactive
